{"source": "ChEMBL document CHEMBL1909525", "about": "“Synthesis and anticonvulsant activity of novel 2,6-diketopiperazine derivatives. Part 1: perhydropyrrole[1,2-a]pyrazines” (Eur J Med Chem, 2011)", "key": {"Rattus norvegicus [1]": {"species": "Rattus norvegicus", "assay": "Inhibition of voltage-gated sodium channel in Wistar rat cerebral prefrontal coronal slices assessed as decrease of 10 Hz current-induced current amplitude at 10 to 100 uM after 5 mins by whole cell voltage clamp method", "summary_of_the_method": "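Na+ currents recorded by whole-cell voltage clamp in dispersed mPFC cells from coronal prefrontal slices of 3-week-old male Wistar rats. TEA-based bath, pH 7.4. Trains of 100 pulses at 10 Hz, each a step to -20 mV after a -100 mV prepulse. Amplitude decline over the train compared between control and 5 min compound application; n = 3.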"}, "Mus musculus [2]": {"test_system": "Mus musculus", "assay": "Anticonvulsant activity in albino Carworth Farms No.1 mouse assessed as protection against electric-current for 3 secs-induced seizure at 75 mg/kg, ip after 1 hr by 6Hz minimal clonic seizure test", "type": "functional, organism-based", "set-up": "dose 75 mg/kg", "summary_of_the_method": "(§1)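 6 Hz psychomotor seizure test in mice. Compound given i.p. as a suspension in 0.5% methylcellulose. Corneal stimulation at 32 mA, 0.2-ms monopolar rectangular pulses at 6 Hz for 3 s, from a constant-current device. Tests run 0.25–4 h after dosing. A mouse counted as protected if it resumed normal exploratory behaviour within 10 s; scored as protected/tested.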"}, "Mus musculus [3]": {"test_system": "Mus musculus", "assay": "Anticonvulsant activity in albino Carworth Farms No.1 mouse assessed as protection against maximal electroshock-induced seizure at 300 mg/kg, ip after 4 hrs", "type": "functional, organism-based", "set-up": "dose 300 mg/kg", "summary_of_the_method": "(§2)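 Mouse MES test with compound given i.p. (30, 100 or 300 mg/kg) in 0.5% methylcellulose; tested at 0.5 and 4 h. Corneal stimulus of 50 mA at 60 Hz for 0.2 s, electrodes primed with 0.5% butacaine in 0.9% NaCl. Protection is abolition of hindlimb tonic extension; scored as protected/tested.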"}, "Mus musculus [4]": {"test_system": "Mus musculus", "assay": "Neurotoxicity in albino Carworth Farms No.1 mouse assessed as motor impairment at 30 mg/kg, ip after 4 hrs by rotarod test", "type": "toxicity, organism-based", "set-up": "dose 30 mg/kg, route intraperitoneal", "conditions": "in vivo", "summary_of_the_method": "(§3)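 Rotorod neurotoxicity in mice at 6 r.p.m. Compound given i.p. (30, 100, 300 mg/kg) in 0.5% methylcellulose; tested at 30 min and 4 h. Impairment is inability to keep equilibrium on the rod for a given time; scored as impaired/tested.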"}, "Mus musculus [5]": {"test_system": "Mus musculus", "assay": "Anticonvulsant activity in ip dosed albino Carworth Farms No.1 mouse assessed as protection against maximal electroshock-induced seizure after 0.25 hrs", "type": "functional", "conditions": "albino Carworth Farms No.1, ip", "summary_of_the_method": "(§4)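 Mouse quantification at the time of peak effect, compound given i.p. in 0.5% methylcellulose. Groups of at least eight mice received varied doses until at least two points fell between 100 and 0% response. ED50 (MES, scMET) and TD50 (rotorod) with 95% CI by probit analysis (Finney). PI = TD50/ED50 MES.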"}, "Mus musculus [6]": {"test_system": "Mus musculus", "assay": "Neurotoxicity in albino Carworth Farms No.1 mouse assessed as motor impairment at 300 mg/kg, ip after 0.5 hrs by rotarod test", "type": "toxicity, organism-based", "set-up": "dose 300 mg/kg, route intraperitoneal", "conditions": "in vivo", "summary_of_the_method": "as §3"}, "Mus musculus [7]": {"test_system": "Mus musculus", "assay": "Anticonvulsant activity in albino Carworth Farms No.1 mouse assessed as protection against electric-current for 3 secs-induced seizure at 75 mg/kg, ip after 4 hrs by 6Hz minimal clonic seizure test", "type": "functional, organism-based", "set-up": "dose 75 mg/kg", "summary_of_the_method": "as §1"}, "Rattus norvegicus [8]": {"test_system": "Rattus norvegicus", "assay": "Toxicity in albino Sprague-Dawley rat pilocarpine-induced status epilepticus model assessed as change in body weight in protected rat at 65 mg/kg, ip measured after 24 hrs of time from first stage 3 seizures", "type": "organism-based", "set-up": "dose 65 mg/kg, route intraperitoneal", "conditions": "in vivo", "summary_of_the_method": "(§5)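 Male albino Sprague-Dawley rats (150–180 g) received compound i.p., then a pilocarpine challenge immediately (0 min) or 30 min after treatment. The outcome was protection or no protection from seizures, scored as number protected/number tested. Average body weight change (g) ± S.E.M. was reported separately for protected and non-protected rats.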"}, "Mus musculus [9]": {"test_system": "Mus musculus", "assay": "Anticonvulsant activity in albino Carworth Farms No.1 mouse assessed as protection against maximal electroshock-induced seizure at 100 mg/kg, ip after 0.5 hrs", "type": "functional, organism-based", "set-up": "dose 100 mg/kg", "summary_of_the_method": "as §2"}, "Rattus norvegicus [10]": {"species": "Rattus norvegicus", "assay": "Inhibition of voltage-gated sodium channel in Wistar rat cerebral prefrontal coronal slices assessed as decrease of 0.1 Hz current-induced current amplitude at 10 to 100 uM after 5 mins by whole cell voltage clamp method", "summary_of_the_method": "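Whole-cell voltage clamp on mechanically dispersed mPFC cells from coronal prefrontal slices of 3-week-old male Wistar rats. Bath: TEA-OH 90, NaCl 30, HEPES 10, MgCl2 2, CaCl2 2, glucose 15 mM, pH 7.4. Na+ currents evoked at 0.1 Hz by a step to -20 mV (30 ms) after a -100 mV prepulse (1000 ms). Amplitude compared before and after 5 min compound application; n = 3.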"}, "Rattus norvegicus [11]": {"species": "Rattus norvegicus", "assay": "Protective index, ratio of TD50 for albino Sprague-Dawley rat to ED50 for albino Sprague-Dawley rat by maximal electroshock-induced seizure test", "type": "functional"}, "Mus musculus [12]": {"test_system": "Mus musculus", "assay": "Anticonvulsant activity in albino Carworth Farms No.1 mouse assessed as protection against maximal electroshock-induced seizure at 300 mg/kg, ip after 0.5 hrs", "type": "functional, organism-based", "set-up": "dose 300 mg/kg", "summary_of_the_method": "as §2"}, "Mus musculus [13]": {"test_system": "Mus musculus", "assay": "Anticonvulsant activity in albino Carworth Farms No.1 mouse assessed as protection against subcutaneous metrazol-induced seizure at 30 mg/kg, ip after 0.5 hrs", "type": "functional, organism-based", "set-up": "dose 30 mg/kg", "summary_of_the_method": "(§6)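 Mouse scMET test. Compound given i.p. (30, 100 or 300 mg/kg) in 0.5% methylcellulose. Pentylenetetrazole 85 mg/kg (CD97) given s.c. at 0.5 or 4 h, then mice observed for 30 min. Protection is absence of clonic spasms; scored as protected/tested.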"}, "[14]": {"assay": "Neurotoxicity in po dosed albino Sprague-Dawley rat assessed as motor impairment after 0.25 hrs by rotarod test", "type": "toxicity, organism-based", "conditions": "in vivo", "summary_of_the_method": "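Rats dosed orally, compound in 0.5% methylcellulose. MES at 150 mA, 60 Hz, 0.2 s; scMET with pentylenetetrazole 70 mg/kg s.c. plus 30 min observation; rotorod for toxicity.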"}, "Mus musculus [15]": {"test_system": "Mus musculus", "assay": "Anticonvulsant activity in albino Carworth Farms No.1 mouse assessed as protection against subcutaneous metrazol-induced seizure at 100 mg/kg, ip after 4 hrs", "type": "functional, organism-based", "set-up": "dose 100 mg/kg", "summary_of_the_method": "as §6"}, "Rattus norvegicus [16]": {"species": "Rattus norvegicus", "assay": "Inhibition of voltage-gated sodium channel in Wistar rat cerebral prefrontal coronal slices assessed as decrease of […] current-induced current amplitude at 100 uM after 5 mins by whole cell voltage clamp method (reference value: 8 +/- 2.3%)", "set-up": "scale not given: the % may be the effect or the level left"}, "Mus musculus [17]": {"test_system": "Mus musculus", "assay": "Anticonvulsant activity in ip dosed albino Carworth Farms No.1 mouse assessed as protection against subcutaneous metrazol-induced seizure after 0.25 hrs", "type": "functional", "conditions": "albino Carworth Farms No.1, 0.25 h", "summary_of_the_method": "as §4"}, "Mus musculus [18]": {"species": "Mus musculus", "assay": "Protective index, ratio of TD50 for albino Carworth Farms No.1 mouse to ED50 for albino Carworth Farms No.1 mouse by maximal electroshock-induced seizure test", "type": "functional", "summary_of_the_method": "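Mouse quantification at the time of peak effect, compound given i.p. in 0.5% methylcellulose. Groups of at least eight mice received varied doses until at least two points fell between 100 and 0% response. PI = TD50/ED50 MES.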"}, "Rattus norvegicus [19]": {"test_system": "Rattus norvegicus", "assay": "Anticonvulsant activity in albino Sprague-Dawley rat assessed as protection against pilocarpine-induced status epilepticus at 130 mg/kg, ip measured after time from first stage 3 seizures", "type": "functional, organism-based", "set-up": "dose 130 mg/kg", "summary_of_the_method": "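Male albino Sprague-Dawley rats, 150–180 g. Compound given i.p., then a challenge dose of pilocarpine at 0 min or at 30 min. Outcome scored as protection or no protection from seizures (protected/tested), with body weight change recorded.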"}, "Rattus norvegicus [20]": {"test_system": "Rattus norvegicus", "assay": "Toxicity in albino Sprague-Dawley rat pilocarpine-induced status epilepticus model assessed as change in body weight in protected rat at 130 mg/kg, ip measured after 24 hrs of time from first stage 3 seizures", "type": "organism-based", "set-up": "dose 130 mg/kg, route intraperitoneal", "conditions": "in vivo", "summary_of_the_method": "as §5"}, "Mus musculus [21]": {"test_system": "Mus musculus", "assay": "Anticonvulsant activity in albino Carworth Farms No.1 mouse assessed as protection against subcutaneous metrazol-induced seizure at 300 mg/kg, ip after 4 hrs", "type": "functional, organism-based", "set-up": "dose 300 mg/kg", "summary_of_the_method": "as §6"}}, "note": "Active and inactive are the calls of the source. The calls are words filed in the database; no cut-off is given here.", "data": [{"smiles": "O=C1NC(=O)[C@@H]2CCCN2[C@H]1c1ccccc1", "values": [{"measurement": "inhibition", "setting": "Rattus norvegicus [1]", "result": "inactive"}, {"measurement": "Activity", "setting": "Mus musculus [2]", "result": "inactive"}, {"measurement": "Activity", "setting": "Mus musculus [3]", "result": "inactive"}, {"measurement": "Activity", "setting": "Mus musculus [4]", "result": "Non-toxic"}, {"measurement": "ED50", "setting": "Mus musculus [5]", "result": 69.5, "unit": "mg/kg"}, {"measurement": "Activity", "setting": "Mus musculus [6]", "result": "Non-toxic"}, {"measurement": "Activity", "setting": "Mus musculus [7]", "result": "inactive"}, {"measurement": "Activity", "setting": "Rattus norvegicus [8]", "result": 4.4, "unit": "g"}, {"measurement": "Activity", "setting": "Mus musculus [9]", "result": "Active"}, {"measurement": "inhibition", "setting": "Rattus norvegicus [10]", "result": "inactive"}, {"measurement": "Ratio TD50/ED50", "setting": "Rattus norvegicus [11]", "result": ">12.6"}, {"measurement": "Activity", "setting": "Mus musculus [12]", "result": "inactive"}, {"measurement": "Activity", "setting": "Mus musculus [13]", "result": "inactive"}, {"measurement": "TD50 at 0.25 h", "setting": "[14]", "result": "> 500", "unit": "mg/kg"}, {"measurement": "Activity", "setting": "Mus musculus [15]", "result": "inactive"}, {"measurement": "Activity", "setting": "Rattus norvegicus [16]", "result": 14.1, "unit": "%"}, {"measurement": "ED50", "setting": "Mus musculus [17]", "result": 87.9, "unit": "mg/kg"}, {"measurement": "Ratio TD50/ED50", "setting": "Mus musculus [18]", "result": 1.7}, {"measurement": "Activity", "setting": "Rattus norvegicus [19]", "result": "Active"}, {"measurement": "Activity", "setting": "Rattus norvegicus [20]", "result": 12.5, "unit": "g"}, {"measurement": "Activity", "setting": "Mus musculus [21]", "result": "inactive"}]}]}
